# NF-kB expr up = activators of NF-kB expression in neurons, primary screen, cell-based, HTS; human neuronal cells, NF-kB reporter expression; hits give high values; fold change at 12.5 µM; 190,000 tested, 1.6% active; in the data active means fold change above about 3.3
# STAT1 activator = STAT1 signaling activators, primary screen, cell-based, HTS, luciferase reporter. NIH 3T3 STAT1-luciferase reporter, IFN-gamma, luminescence; 100% = IFN-gamma alone, no compound. activation (% of control), % at 5.5 µM. 200,000 tested, 2.6% active. AID 932, 2007;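 active means activation above the screen-wide mean activation plus 3 SD, cut at about 130% in these data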;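 further: raw ratio to IFN-gamma control signal so 100% means no change and 0% no light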
# APP 5'UTR act = activators of APP 5'UTR luciferase reporter, primary screen, SH-SY5Y cells | SH-SY5Y APP 5'UTR luciferase reporter, luminescence; zero percent = DMSO vehicle wells | activation, % at 2 µM | 190,000 tested, 1% active | AID 1276, 2008;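 active means activation above a set limit, based on mean plus 3 SD of controls, cut at about 140% in these data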
# FLuc act counter = FLuc activators, initial screening, artefact control for FLuc-dependent activation tests, biochemical, ATPlite luminescence. Luciferin 4-monooxygenase (Photinus pyralis), P08659. ATPlite luciferase biochemical, 10 min; 0 = ATP-free wells, 1 = DMSO control. activation factor at 10 µM. 200,000 tested, under 10 active. AID 1027, 2008;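 active means luciferase activation factor, scaled between plate controls, of at least 2 with compound at 10 µM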
# Target sequence (P08659 whole entry, looked up): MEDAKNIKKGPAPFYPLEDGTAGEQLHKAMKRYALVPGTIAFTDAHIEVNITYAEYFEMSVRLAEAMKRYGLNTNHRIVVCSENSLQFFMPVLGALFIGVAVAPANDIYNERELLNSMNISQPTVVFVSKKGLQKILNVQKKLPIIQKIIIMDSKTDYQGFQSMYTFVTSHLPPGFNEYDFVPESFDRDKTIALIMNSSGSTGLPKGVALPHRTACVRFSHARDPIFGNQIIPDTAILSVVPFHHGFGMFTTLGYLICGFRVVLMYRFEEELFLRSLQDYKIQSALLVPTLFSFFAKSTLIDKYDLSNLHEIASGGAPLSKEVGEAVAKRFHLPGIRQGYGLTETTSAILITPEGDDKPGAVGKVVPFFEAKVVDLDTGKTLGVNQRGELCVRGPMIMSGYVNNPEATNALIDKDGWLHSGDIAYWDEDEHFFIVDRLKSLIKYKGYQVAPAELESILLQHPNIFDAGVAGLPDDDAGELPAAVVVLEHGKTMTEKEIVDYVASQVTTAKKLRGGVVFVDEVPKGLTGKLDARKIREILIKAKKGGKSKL
#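 assay system = Luciferase/luciferin detection reagent, cell-free biochemical luciferase assay | also added = ATP substrate | times = 10 min post-reagent at room temperature | measured by = luminescence from luciferase reaction | measure = luciferase activation, seen as luminescence increase over controls | benchmarks = low control with PBS replacing ATP, high control enzyme plus ATP without compound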
# FLuc inhib CS = firefly luciferase enzyme inhibitors, primary screen, artefact control for luciferase-based inhibitor screens, biochemical, luminescence, ATPLite; Luciferin 4-monooxygenase (Photinus pyralis), P08659; 10 min; 200,000 tested, 1.5% active; inhibition, % at 10 µM;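 active means inhibition above about 50% when tested at 10 µM, limit read from the data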
# Active calls of the source: *; / = no result given. In the library only some 4.1% were active in any assay of this set; here they are far more common.
SMILES,NF-kB expr up,STAT1 activator,APP 5'UTR act,FLuc act counter,FLuc inhib CS
O=C(C1=C[C@H](C2CCCCC2)C[C@H](OCCCCO)O1)N1CCN(Cc2ccccc2)CC1,1.03,103.0,5.6,1.1,-6.0
Cc1ccccc1-c1nnc(-c2ccc(Cl)cc2)o1,4.07*,137.8*,-7.0,0.8,15.2
O=C(CCn1nc(-c2ccccc2)c2ccccc2c1=O)NN1CCOCC1,1.17,92.1,-8.0,1,-2.6
CC1CN(C(=O)Nc2ccc3c(c2)OCO3)CC(C)O1 (stereo not drawn),1.93,112.2,/,0.9,14.2
Cc1ccc2[nH]c(-c3cccc(F)c3)cc(=O)c2c1,3.79*,120.8,-93.2,0.8,20.4
CCS(=O)(=O)c1ccc(O)c(N2C(=O)C3C4C=CC(C4)C3C2=O)c1 (stereo not drawn),0.91,101.1,3.6,1,-4.1
CCOc1ccc(OCCCC(=O)Nc2nc3ccccc3[nH]2)cc1,1.12,105.7,-2.7,1,-2.5
CCN(CC)CCn1c2ccccc2c2cnc(N)c(C#N)c21,0.89,176.0*,-19.2,1.1,-6.0
Clc1ccc(-c2nnc3n2CCCCC3)cc1,1,103.2,9.8,1,-3.5
Cc1ccn2cc(-c3cc4ccccc4oc3=O)nc2c1,5.42*,74.4,115.9,0.6,42.2
CCCNC(=O)Nc1ccsc1C(=O)OC,1.01,98.3,-16.8,1,0.1
CCCCCCSc1nsc(NC(C)=O)n1,2.61,129.9*,25.9,1.1,-9.2
O=C(Nc1ccccc1)c1ccc(CSc2ccccn2)cc1,3.27,133.1*,197.2*,0.7,33.9
CCOC(=O)/C(C#N)=C/Nc1ccccc1OC,2.48,145.1*,31.9,0.6,44.3
CCOc1ccc(C(=O)Nc2cc(C)ccn2)cc1,3.69*,30.2,186.0*,0,97.3*
CC1=C/C(=N\NC(=O)c2cccs2)CC(C)(C)C1,1.24,113.0,28.9,1,-4.6
O=C1OC(c2ccc(Cl)cc2)/C(=C(/O)c2ccccc2)C1=O (stereo not drawn),1.15,99.8,16.6,1.1,-9.2
N/C(=N\OC(=O)Cc1cccs1)c1cccc([N+](=O)[O-])c1,1.56,114.5,4.1,1,2.8
Cc1cc(NC(=S)N(Cc2ccc(Br)cc2)Cc2ccc(C(=O)O)cc2)ccc1Cl,0.89,102.8,-14.8,1,-2.0
COc1ccc(/C=C2\SC(=N)N(c3nccs3)C2=O)cc1OC,1.24,97.0,-21.6,0.2,77.3*
COC(=O)c1c(-c2ccc(F)cc2)csc1NC(=O)c1ccco1,1.37,145.6*,34.9,0.9,13.5
CC1CCN(CCCOc2ccc(OCc3ccccc3)cc2)CC1,5.08*,108.9,6.5,1.1,-6.0
Cc1cccc(C(=O)NC2=NCCS2)c1,3.32*,112.2,138.9*,0.5,53.6*
O=C(N/N=C/c1cccs1)c1ccccn1,2.39,120.9,123.4,0.5,51.1*
O=C1NN(c2ccccc2)C(=O)/C1=C/c1coc2ccccc2c1=O,0.76,146.3*,46.6,1,-3.7
SMILES,NF-kB expr up,STAT1 activator,APP 5'UTR act,FLuc act counter,FLuc inhib CS
O=C(NNC(=O)c1cc(O)c(O)c(O)c1)NC1CCCCC1,1.2,100.4,3.5,1.1,-8.6
O=C1/C(=C/c2ccco2)CCc2ccccc21,2.89,105.2,164.5*,0.4,60.6*
COc1cc(/C=C(\C#N)c2ccccn2)ccc1OCc1ccccc1,1.37,88.5,-6.5,1,2.2
N/C(=N\NC(=O)c1ccc(F)cc1)c1cc2ccccc2oc1=O,1.05,98.8,8.6,1,3.5
O=C(Nc1ccc2nc(-c3cccnc3)[nH]c2c1)C1CCCCC1,0.67,104.3,28.0,0.4,63.7*
N#C/C(=C\c1ccc(OCc2ccccc2)cc1)C(N)=O,1.91,130.1*,57.8,1,4.9
O=C(Nc1ccc2oc(=O)ccc2c1)c1cc2ccccc2o1,2.43,148.5*,96.2,0.7,28.3
Cc1ccc(-c2cc(C(=O)NC3=NCCS3)c3ccccc3n2)cc1C,1,117.6,48.7,0.3,65.1*
O=C(c1ccccc1)n1nnc2ccccc21,0.88,102.4,/,1,3.0
Cc1cc(O)c(/C=N/Nc2ccccc2)c(=O)o1,1.27,88.0,-13.3,0.5,51.4*
CN(Cc1cccs1)C(=O)CCc1c[nH]c2ccccc12,1.14,101.5,8.4,1,-0.1
CC(C)Sc1nnc(Nc2ccccc2)s1,1.1,137.8*,70.6,0.8,20.9
CCN1CCN(C(=O)c2ccc(-c3nc4ccccc4s3)s2)CC1,4.18*,129.6*,131.3,0.7,34.2
CCCCN(C)C(=O)c1cc2cc3ccc(OC)cc3nc2s1,3.12,112.9,188.4*,0.2,84.7*
c1ccc(Oc2cccc(NC3=NCCC3)c2)cc1,1.05,103.7,-8.9,1,-2.4
Cc1cc(C)c2c(N)c(-c3nc4ccccc4[nH]3)sc2n1,2.66,114.3,142.1*,1.1,-10.4
Cn1/c(=N/N=C/c2ccc([N+](=O)[O-])cc2)sc2ccccc21,1.98,131.7*,-15.0,0.9,11.4
COc1ccc2c(c1)N(C(=O)CSc1n[nH]c(C)n1)C(C)(C)C=C2C,1.01,93.9,0.2,1,-2.7
COCn1c(-c2ccc(OC)cc2)nc2ccccc21,2.74,128.8*,118.2,0.2,75.8*
O=C(NNc1nc2c(F)cccc2s1)c1cc(=O)c2ccccc2o1,1.44,94.8,24.8,0.5,54.8*
COc1cc([N+](=O)[O-])cc2sc(NC(=O)C3CC3)nc12,1.24,104.8,33.6,1,2.1
O=C(Nc1ccc2c(c1)OCCO2)C1CCCN(S(=O)(=O)c2cccs2)C1 (stereo not drawn),0.92,100.2,17.6,1.1,-6.1
N#Cc1nc(-c2cccs2)oc1NCc1ccccc1Cl,1.18,88.6,-5.3,1,0.6
O=C(NN=C1C2CC3CC(C2)CC1C3)c1cccs1,2.24,121.8,131.4,1,1.4
CCn1c(SCC(=O)Nc2ccc(-c3nc4ccc(C)cc4s3)cc2)nnc1-c1ccccc1,1.6,132.2*,109.5,1,3.9
COC(=O)C(C)Oc1ccc(-c2nccc(-c3cccs3)n2)cc1 (stereo not drawn),1.42,117.3,0.3,1,4.9
COc1ccc[nH]c1=O,1.06,100.0,-0.4,1.1,-7.2
CCC(C)NC(=O)C1c2ccccc2C(=O)N(c2ccc(OC)cc2)C1c1ccc(OC)cc1 (stereo not drawn),1.14,102.4,6.9,1.1,-7.1
Cc1sc(NC(=O)c2ccccc2F)c(CN2CCCCC2)c1C,1.76,120.9,23.6,1,-0.8
COc1cc(/C=C2\CC/C(=C\c3cc(OC)c(O)c(OC)c3)C2=O)cc(OC)c1O,0.67,131.9*,-5.0,1,-1.5

# Screens: PubChem, several laboratories
